Measurements taken from ChEMBL document CHEMBL1136753, “Optimization of 2-phenylaminoimidazo[4,5-h]isoquinolin-9-ones: orally active inhibitors of lck kinase” (J Med Chem, 2003).

Experiments:
[1] = system: Jurkat; assay: Inhibition of Calcium release in jurkat cells; type: functional, cell-based; details: Homo sapiens
Outline: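 Jurkat cells loaded with Fluo-3, washed in HBSS with 1 mM CaCl₂, 1 mM MgCl₂, 10 mM HEPES, 2 mM probenecid, 1% FBS, pH 7.4. Final 3 × 10⁵ cells/mL. Compound added for 15 min at room temperature, then anti-CD3 (clone X35, final 0.25 µg/mL). FLIPR fluorescence followed for 13 min. Peak minus baseline plotted against concentration gives EC₅₀. Mean of two or more experiments in duplicate ± SD.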

[2] = target: Tyrosine-protein kinase Lck (Homo sapiens, UniProt P06239); assay: Inhibition of p56 Lck tyrosine kinase
[3] = tissue or blood; type: functional, tissue-based; details: Homo sapiens
[4] = species: Homo sapiens; assay: Inhibition of IL-2 production in human whole blood; type: functional
[5] = target: Tyrosine-protein kinase ZAP-70 (Homo sapiens, UniProt P43403); assay: Inhibition of Zeta-chain (TCR) associated protein kinase 70 kDa (ZAP-70)
Outline: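 Kinase-panel IC50 with ATP at or below the Km of each listed kinase. Each value is the mean of two or more separate determinations, each in duplicate.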

[6] = target: MAP kinase-activated protein kinase 5 (Homo sapiens, UniProt Q8IW41); assay: Inhibition of Protein kinase PRAK
Outline: (§1)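 Run externally by the Dundee consortium kinase panel with 100 µM ATP. IC50 values in µM.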

[7] = target: 3-phosphoinositide-dependent protein kinase 1 (Homo sapiens, UniProt O15530); assay: Inhibition of Phospho-inositide dependent kinase 1 (PDK1)
Outline: (§2)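 Serine/threonine kinase panel run through the Dundee consortium with ATP at 100 µM. IC₅₀ values are reported.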

[8] = target: RAC-alpha serine/threonine-protein kinase (Homo sapiens, UniProt P31749); assay: Inhibition of Protein kinase B alpha; outline: as §2
[9] = target: Glycogen synthase kinase-3 beta (Homo sapiens, UniProt P49841); assay: Inhibition of Glycogen synthase kinase-3 beta; outline: as §2
[10] = target: Proto-oncogene tyrosine-protein kinase Src (Homo sapiens, UniProt P12931); assay: Inhibition of Src protein tyrosine kinase
Outline: (§3)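 DELFIA tyrosine kinase assay on neutravidin-coated plates. Substrate is biotinylated poly-Glu₄-Tyr₁, with ATP at or below Km. Compounds are tested in 10-point dose response. After 45 min at room temperature, Eu-labelled anti-phosphotyrosine is added and time-resolved fluorescence is read (ex 360/em 620 nm). IC₅₀ is the mean of ≥2 determinations in duplicate.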

[11] = target: Inhibitor of nuclear factor kappa-B kinase subunit alpha (Homo sapiens, UniProt O15111); assay: Inhibition of IKK alpha kinase; outline: as §2
[12] = target: Cyclin-dependent kinase 2 (Homo sapiens, UniProt P24941); assay: Inhibition of Cyclin-dependent kinase 2; outline: as §2
[13] = target: AMP-activated protein kinase, AMPK; assay: Inhibition of AMP-activated Protein Kinase; type: protein-complex assay; outline: as §2
[14] = target: Mitogen-activated protein kinase; ERK1/ERK2 (Homo sapiens, UniProt P27361+P28482); assay: Inhibition of Mitogen-activated protein kinase; type: protein assay; outline: as §2
[15] = target: MAP kinase-activated protein kinase 2 (Homo sapiens, UniProt P49137); assay: Inhibition of MAP kinase-activated protein kinase 1b/MAP kinase-activated protein kinase 2; outline: as §2
[16] = target: Hepatocyte growth factor receptor (Homo sapiens, UniProt P08581); assay: Inhibition of Hepatocyte growth factor receptor; type: cell-based; outline: as §3
[17] = target: Protein kinase C (PKC); assay: Inhibition of Protein kinase C; type: protein assay; outline: as §2
[18] = target: Vascular endothelial growth factor receptor (Homo sapiens, UniProt P17948+P35916+P35968); assay: Inhibition of Vascular endothelial growth factor receptor; type: protein assay; outline: as §3
[19] = target: Tyrosine-protein kinase Lyn (Homo sapiens, UniProt P07948); assay: Inhibition of Protein tyrosine kinase Lyn; outline: as §3
[20] = target: Cyclin-dependent kinase 4 (Homo sapiens, UniProt P11802); assay: Inhibition of Cyclin-dependent kinase 4; outline: as §2
[21] = Inhibition of Platelet-derived growth factor receptor
Outline: (§4)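 DELFIA tyrosine kinase assay: enzyme at 0.8 nM final, biotin-poly-Glu₄-Tyr₁ substrate, 1 µM final ATP. Ten-point dilutions from 1 µg/mL final, 45 min at room temperature. Phosphotyrosine read by Eu-anti-phosphotyrosine time-resolved fluorescence. IC₅₀ is the mean of two or more determinations in duplicate.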

[22] = target: Rho-associated protein kinase 2 (Homo sapiens, UniProt O75116); assay: Inhibition of Protein kinase ROCK2; outline: as §2
[23] = target: Insulin receptor (Homo sapiens, UniProt P06213); assay: Inhibition of Insulin receptor; outline: as §3
[24] = target: Inhibitor of nuclear factor kappa-B kinase subunit beta (Homo sapiens, UniProt O14920); assay: Inhibition of IKK beta kinase; outline: as §2
[25] = target: Serine/threonine-protein kinase Chk1 (Homo sapiens, UniProt O14757); assay: Inhibition of Serine/threonine-protein kinase Chk1; outline: as §1
[26] = target: cAMP-dependent protein kinase (PKA) (Homo sapiens, UniProt P22694+P17612+P22612); assay: Inhibition of Protein kinase A (PKA); type: protein assay; outline: as §2
[27] = target: Tyrosine-protein kinase ITK/TSK (Homo sapiens, UniProt Q08881); assay: Inhibition of IL-2-inducible T-cell kinase (Itk kinase) was measured using DELFIA (dissociation enhanced lanthanide fluoroimmunoassay); outline: as §3
[28] = target: Casein kinase II (Homo sapiens, UniProt P19784+P67870+P68400); assay: Inhibition of Casein kinase II; type: protein-complex assay; outline: as §2
[29] = target: c-Jun N-terminal kinase, JNK (Homo sapiens, UniProt P45983+P53779+P45984); assay: Inhibition of c-Jun N-terminal kinase; type: protein assay; outline: as §2
[30] = target: Serine/threonine-protein kinase Sgk1 (Homo sapiens, UniProt O00141); assay: Inhibition of Serum/glucocorticoid regulated kinase; outline: as §2
[31] = Inhibition of Insulin-like growth factor receptor; outline: as §4
[32] = target: Receptor tyrosine-protein kinase erbB-2 (Homo sapiens, UniProt P04626); assay: Inhibition of Protein kinase HER-2; outline: as §3
[33] = target: Ribosomal protein S6 kinase alpha-5 (Homo sapiens, UniProt O75582); assay: Inhibition of MSK-1 kinase; outline: as §1
[34] = target: Ribosomal protein S6 kinase (P70S6K) (Homo sapiens, UniProt P23443+Q9UBS0); assay: Inhibition of Ribosomal protein S6 kinase (P70S6K kinase); type: protein-complex assay; outline: as §2
[35] = Inhibition of Calcium/calmodulin-dependent protein kinase
[36] = target: Tyrosine-protein kinase SYK (Homo sapiens, UniProt P43405); assay: Inhibition of Syk protein tyrosine kinase; outline: as §3
[37] = Inhibition of PHK phosphorylase kinase
[38] = target: Tyrosine-protein kinase CSK (Homo sapiens) (UniProt P41240); assay: Inhibition of Csk tyrosine kinase; details: concentration not given here; outline: as §4

Sequence of Tyrosine-protein kinase Lck (P06239 whole entry): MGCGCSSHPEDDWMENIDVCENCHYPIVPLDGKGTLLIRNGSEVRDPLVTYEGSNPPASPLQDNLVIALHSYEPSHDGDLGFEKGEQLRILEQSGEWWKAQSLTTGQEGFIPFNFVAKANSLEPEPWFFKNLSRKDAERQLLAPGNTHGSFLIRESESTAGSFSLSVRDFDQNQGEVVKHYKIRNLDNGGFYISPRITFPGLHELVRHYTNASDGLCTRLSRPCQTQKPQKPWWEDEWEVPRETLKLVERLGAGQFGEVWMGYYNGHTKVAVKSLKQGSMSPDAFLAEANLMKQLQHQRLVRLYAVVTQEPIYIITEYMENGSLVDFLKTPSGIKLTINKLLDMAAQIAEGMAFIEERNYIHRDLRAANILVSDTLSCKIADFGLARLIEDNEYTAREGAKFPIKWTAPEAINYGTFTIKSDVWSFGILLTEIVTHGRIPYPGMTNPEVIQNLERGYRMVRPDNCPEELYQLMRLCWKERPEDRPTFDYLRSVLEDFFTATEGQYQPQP
Sequence of RAC-alpha serine/threonine-protein kinase (P31749 whole entry): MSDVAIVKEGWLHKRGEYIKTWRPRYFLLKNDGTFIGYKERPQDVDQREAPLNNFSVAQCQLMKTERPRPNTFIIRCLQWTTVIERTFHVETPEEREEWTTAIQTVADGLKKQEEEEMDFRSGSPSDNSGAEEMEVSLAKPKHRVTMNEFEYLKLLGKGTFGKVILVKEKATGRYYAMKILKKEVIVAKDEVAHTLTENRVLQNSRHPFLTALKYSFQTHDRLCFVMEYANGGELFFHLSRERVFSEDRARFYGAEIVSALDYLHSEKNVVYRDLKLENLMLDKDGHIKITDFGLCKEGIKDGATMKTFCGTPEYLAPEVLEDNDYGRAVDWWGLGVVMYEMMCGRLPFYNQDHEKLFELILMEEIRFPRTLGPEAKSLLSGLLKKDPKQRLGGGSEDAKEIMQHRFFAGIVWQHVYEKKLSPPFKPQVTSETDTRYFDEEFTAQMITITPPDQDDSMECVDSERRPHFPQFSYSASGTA
Sequence of Cyclin-dependent kinase 4 (P11802 whole entry): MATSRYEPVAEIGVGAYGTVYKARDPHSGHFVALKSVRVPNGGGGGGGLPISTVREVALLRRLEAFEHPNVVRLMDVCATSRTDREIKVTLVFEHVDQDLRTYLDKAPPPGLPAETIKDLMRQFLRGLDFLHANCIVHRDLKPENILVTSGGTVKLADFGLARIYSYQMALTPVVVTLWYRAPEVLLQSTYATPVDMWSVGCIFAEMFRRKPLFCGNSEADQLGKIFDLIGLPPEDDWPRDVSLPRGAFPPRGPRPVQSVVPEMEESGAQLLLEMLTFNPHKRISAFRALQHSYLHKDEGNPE
Sequence of Serine/threonine-protein kinase Sgk1 (O00141 whole entry): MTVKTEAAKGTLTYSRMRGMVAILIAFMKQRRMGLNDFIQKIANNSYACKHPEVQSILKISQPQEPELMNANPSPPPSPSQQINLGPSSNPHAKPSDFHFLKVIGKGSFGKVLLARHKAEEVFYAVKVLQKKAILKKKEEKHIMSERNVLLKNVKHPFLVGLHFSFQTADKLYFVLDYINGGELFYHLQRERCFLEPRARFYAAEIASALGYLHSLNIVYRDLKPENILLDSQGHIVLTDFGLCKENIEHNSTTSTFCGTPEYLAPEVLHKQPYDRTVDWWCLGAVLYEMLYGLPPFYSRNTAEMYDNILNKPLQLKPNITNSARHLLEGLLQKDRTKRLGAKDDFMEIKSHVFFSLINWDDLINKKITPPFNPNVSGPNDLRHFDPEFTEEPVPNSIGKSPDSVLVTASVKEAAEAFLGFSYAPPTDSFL
Sequence of Insulin receptor (P06213 28-758 limits assumed): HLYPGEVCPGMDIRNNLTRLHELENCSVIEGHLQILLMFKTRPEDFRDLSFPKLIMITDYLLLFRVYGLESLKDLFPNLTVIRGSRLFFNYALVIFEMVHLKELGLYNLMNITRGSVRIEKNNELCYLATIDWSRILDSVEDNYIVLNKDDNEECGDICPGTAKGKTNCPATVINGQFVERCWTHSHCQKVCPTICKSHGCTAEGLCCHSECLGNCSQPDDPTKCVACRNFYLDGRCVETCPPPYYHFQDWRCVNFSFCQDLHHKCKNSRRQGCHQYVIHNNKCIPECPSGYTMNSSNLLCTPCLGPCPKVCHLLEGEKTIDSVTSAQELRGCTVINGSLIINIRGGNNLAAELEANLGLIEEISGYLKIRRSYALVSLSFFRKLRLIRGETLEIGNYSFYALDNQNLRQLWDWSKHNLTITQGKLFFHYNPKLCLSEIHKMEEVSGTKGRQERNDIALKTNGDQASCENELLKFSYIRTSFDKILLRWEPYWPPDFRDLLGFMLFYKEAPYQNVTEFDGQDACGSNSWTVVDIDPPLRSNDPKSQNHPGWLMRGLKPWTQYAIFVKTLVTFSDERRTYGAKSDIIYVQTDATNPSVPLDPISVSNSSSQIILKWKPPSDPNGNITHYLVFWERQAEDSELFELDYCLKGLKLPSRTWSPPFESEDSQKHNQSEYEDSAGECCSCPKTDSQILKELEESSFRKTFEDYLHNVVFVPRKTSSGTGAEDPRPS
Sequence of Insulin receptor (P06213 763-1382 limits assumed): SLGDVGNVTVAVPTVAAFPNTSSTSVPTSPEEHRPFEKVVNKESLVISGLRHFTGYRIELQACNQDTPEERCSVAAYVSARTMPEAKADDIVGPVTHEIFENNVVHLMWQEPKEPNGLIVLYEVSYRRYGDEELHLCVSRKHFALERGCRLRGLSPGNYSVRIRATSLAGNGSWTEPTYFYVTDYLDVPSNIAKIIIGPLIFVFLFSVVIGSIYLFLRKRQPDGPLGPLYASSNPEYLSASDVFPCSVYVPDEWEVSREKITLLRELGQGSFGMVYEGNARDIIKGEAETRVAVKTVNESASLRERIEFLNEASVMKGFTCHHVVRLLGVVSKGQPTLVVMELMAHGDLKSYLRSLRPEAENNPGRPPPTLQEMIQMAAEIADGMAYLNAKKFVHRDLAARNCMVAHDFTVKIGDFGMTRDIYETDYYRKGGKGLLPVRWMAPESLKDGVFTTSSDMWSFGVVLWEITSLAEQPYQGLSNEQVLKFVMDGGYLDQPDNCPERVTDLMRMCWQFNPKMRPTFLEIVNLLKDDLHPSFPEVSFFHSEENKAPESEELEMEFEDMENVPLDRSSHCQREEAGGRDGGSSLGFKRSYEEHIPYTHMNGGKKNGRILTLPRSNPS
Sequence of Rho-associated protein kinase 2 (O75116 whole entry): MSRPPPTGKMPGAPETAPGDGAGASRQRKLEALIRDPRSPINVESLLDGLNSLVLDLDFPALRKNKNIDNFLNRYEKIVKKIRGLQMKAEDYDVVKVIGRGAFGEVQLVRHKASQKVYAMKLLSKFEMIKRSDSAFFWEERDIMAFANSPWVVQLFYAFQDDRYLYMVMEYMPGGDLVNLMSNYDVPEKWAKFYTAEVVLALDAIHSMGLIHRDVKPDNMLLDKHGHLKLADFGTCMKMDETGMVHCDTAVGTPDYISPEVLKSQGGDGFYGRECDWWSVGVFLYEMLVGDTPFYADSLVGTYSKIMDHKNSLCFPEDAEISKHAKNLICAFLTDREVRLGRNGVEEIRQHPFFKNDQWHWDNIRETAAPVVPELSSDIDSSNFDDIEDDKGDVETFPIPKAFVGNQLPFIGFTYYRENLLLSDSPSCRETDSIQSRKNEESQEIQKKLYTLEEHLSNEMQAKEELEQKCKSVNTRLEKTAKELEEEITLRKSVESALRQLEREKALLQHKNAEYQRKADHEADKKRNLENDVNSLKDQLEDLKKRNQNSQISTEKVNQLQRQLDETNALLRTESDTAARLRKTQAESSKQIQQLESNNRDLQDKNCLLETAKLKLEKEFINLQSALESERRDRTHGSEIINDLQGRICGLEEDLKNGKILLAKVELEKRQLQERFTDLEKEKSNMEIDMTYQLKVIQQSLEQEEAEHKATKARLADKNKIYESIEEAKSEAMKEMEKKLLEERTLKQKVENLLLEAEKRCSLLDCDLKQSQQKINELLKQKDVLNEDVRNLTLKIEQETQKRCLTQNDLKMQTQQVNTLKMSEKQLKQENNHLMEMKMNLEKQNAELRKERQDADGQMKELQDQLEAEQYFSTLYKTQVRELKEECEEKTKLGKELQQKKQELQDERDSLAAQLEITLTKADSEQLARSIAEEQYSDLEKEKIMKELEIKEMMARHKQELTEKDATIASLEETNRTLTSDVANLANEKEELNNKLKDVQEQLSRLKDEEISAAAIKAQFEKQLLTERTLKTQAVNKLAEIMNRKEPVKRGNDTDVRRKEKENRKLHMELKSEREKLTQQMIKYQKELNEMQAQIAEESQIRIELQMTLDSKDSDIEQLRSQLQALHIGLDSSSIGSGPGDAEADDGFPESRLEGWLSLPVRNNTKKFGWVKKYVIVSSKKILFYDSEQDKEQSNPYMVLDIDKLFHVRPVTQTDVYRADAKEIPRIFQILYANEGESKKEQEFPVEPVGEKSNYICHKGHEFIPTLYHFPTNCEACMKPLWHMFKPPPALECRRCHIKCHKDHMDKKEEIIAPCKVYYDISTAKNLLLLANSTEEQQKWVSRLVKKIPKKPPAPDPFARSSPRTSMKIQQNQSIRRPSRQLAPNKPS
Sequence of MAP kinase-activated protein kinase 5 (Q8IW41 whole entry): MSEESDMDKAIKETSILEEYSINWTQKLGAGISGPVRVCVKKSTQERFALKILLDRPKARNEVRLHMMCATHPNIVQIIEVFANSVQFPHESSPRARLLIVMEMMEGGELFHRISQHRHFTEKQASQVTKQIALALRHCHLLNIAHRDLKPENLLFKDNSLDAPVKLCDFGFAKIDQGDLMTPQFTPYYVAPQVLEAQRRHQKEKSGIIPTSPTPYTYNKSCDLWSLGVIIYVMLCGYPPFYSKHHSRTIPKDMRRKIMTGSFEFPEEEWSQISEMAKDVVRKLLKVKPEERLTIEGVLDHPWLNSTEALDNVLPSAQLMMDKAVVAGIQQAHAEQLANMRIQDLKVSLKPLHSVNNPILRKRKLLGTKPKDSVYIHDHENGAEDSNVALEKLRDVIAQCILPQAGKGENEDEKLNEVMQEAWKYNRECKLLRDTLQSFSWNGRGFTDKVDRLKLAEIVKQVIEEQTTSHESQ

Work on `Cc1c(/C=C/CN2CCOCC2)nc(O)c2c1ccc1nc(Nc3c(Cl)cccc3Cl)n(C)c12` yielded an EC50 [1] of 30 nM, an IC50 [2] of 4 nM and an EC50 [3] of 170 nM.
In the case of `Cc1c(/C=C/CN(C)C)nc(O)c2c1ccc1nc(Nc3c(Cl)cccc3Cl)n(C)c12`, the EC50 [1] is reported as 10 nM, the IC50 [2] is reported as 3 nM and the EC50 [3] is reported as 560 nM. It also gave an EC50 [4] of 680 nM.
In the case of `CCc1nc(O)c2c(ccc3nc(Nc4c(Cl)cccc4Cl)n(C)c32)c1C`, the EC50 [1] is reported as 80 nM and the IC50 [2] is reported as 780 nM.
In the case of `Cc1nc(O)c2c(ccc3nc(Nc4c(Cl)cccc4Cl)n(C)c32)c1CCC(=O)N1CCOCC1`, the EC50 [1] is reported as 270 nM and the IC50 [2] is reported as 120 nM.
`CCOC(=O)Cc1c(C)nc(O)c2c1ccc1nc(Nc3c(Cl)cccc3Cl)n(C)c12` showed an EC50 [1] of 140 nM and an IC50 [2] of 700 nM.
Work on `COc1ccc(CNCc2cc3c(C)c(C)nc(O)c3c3c2nc(Nc2c(Cl)cccc2Cl)n3C)cc1` yielded an EC50 [1] of 500 nM and an IC50 [2] of 180 nM.
For `CCn1c(Nc2c(Cl)cccc2Cl)nc2ccc3c(C)c(C)nc(O)c3c21`, the IC50 [2] was greater than 2500 nM.
Work on `Cc1nc(O)c2c(ccc3nc(Nc4c(Cl)cccc4Cl)n(C)c32)c1CCCN1CCOCC1` yielded an EC50 [1] of 300 nM and an IC50 [2] of 110 nM.
For `C=Cc1nc(O)c2c(ccc3nc(Nc4c(Cl)cccc4Cl)n(C)c32)c1C`, the EC50 [1] was 20 nM, the IC50 [2] was 45 nM and the EC50 [3] was 900 nM. It also gave an EC50 [4] of 12000 nM.
Compound `COC(=O)c1c(C)nc(O)c2c1ccc1nc(Nc3c(Cl)cccc3Cl)n(C)c12` has an EC50 [1] of 90 nM and an IC50 [2] of 87 nM.
In the case of `Cc1c(/C=C/CN(C)Cc2ccccc2)nc(O)c2c1ccc1nc(Nc3c(Cl)cccc3Cl)n(C)c12`, the EC50 [1] is reported as 200 nM and the IC50 [2] is reported as 10 nM.
Compound `Cc1nc(O)c2c(ccc3nc(Nc4c(Cl)cccc4Cl)n(C)c32)c1CCO` has an EC50 [1] of 90 nM and an IC50 [2] of 27 nM.
`CCN(CC)C/C=C/c1nc(O)c2c(ccc3nc(Nc4c(Cl)cccc4Cl)n(C)c32)c1C` gave an IC50 [5] of 400 nM, an IC50 [6] greater than 1000 nM and an IC50 [7] greater than 1000 nM. It also gave an IC50 [8] greater than 1000 nM, an IC50 [9] greater than 1000 nM and an IC50 [10] of 0.2 nM. For the same compound, the IC50 [11] was 50000 nM, the IC50 [12] was greater than 1000 nM and the IC50 [13] was greater than 1000 nM. It also gave an IC50 [14] greater than 30000 nM, an IC50 [15] greater than 1000 nM and an IC50 [16] greater than 100000 nM. The IC50 [17] was greater than 300000 nM, the IC50 [18] was greater than 100000 nM and the IC50 [19] was 2 nM. It also gave an IC50 [20] greater than 100000 nM, an IC50 [21] of 8 nM and an EC50 [1] of 7 nM. For the same compound, the IC50 [22] was greater than 1000 nM, the IC50 [23] was greater than 100000 nM and the IC50 [24] was 50000 nM. The IC50 [25] was greater than 1000 nM, the IC50 [26] was greater than 100000 nM and the IC50 [27] was greater than 10000 nM. It also gave an IC50 [28] greater than 1000 nM, an IC50 [29] greater than 1000 nM and an EC50 [3] of 130 nM. It also gave an IC50 [30] greater than 1000 nM, an IC50 [31] greater than 100000 nM and an IC50 [32] greater than 10000 nM. The IC50 [33] was greater than 1000 nM, the IC50 [34] was greater than 1000 nM and the EC50 [4] was 1800 nM. It also gave an IC50 [35] greater than 100000 nM, an IC50 [36] greater than 40000 nM and an IC50 [37] greater than 1000 nM. The inhibition [38] was 87%.
Compound `Cc1nc(O)c2c(ccc3nc(Nc4c(Cl)cccc4Cl)n(C)c32)c1C` has an EC50 [1] of 130 nM, an IC50 [2] of 23 nM and an EC50 [4] of 1100 nM.
Compound `Cc1nc(O)c2c(ccc3c2nc(Nc2c(Cl)cccc2Cl)n3C)c1C` has an IC50 [2] greater than 2000 nM.
`Cc1c(/C=C/CN2CCCC2)nc(O)c2c1ccc1nc(Nc3c(Cl)cccc3Cl)n(C)c12` showed an EC50 [1] of 5 nM, an EC50 [3] of 150 nM and an EC50 [4] of 300 nM.
In the case of `Cc1c(/C=C/CO)nc(O)c2c1ccc1nc(Nc3c(Cl)cccc3Cl)n(C)c12`, the EC50 [1] is reported as 8 nM and the EC50 [4] is reported as 3000 nM.
